Calls of active or inactive are those of the source. The rule behind the calls is not given here.
Experiments:
[1] = biological target: High affinity nerve growth factor receptor (Homo sapiens, UniProt P04629); experiment: Inhibition of human TrkA (440 to end residues) using KKKSPGEYVNIEFG as substrate measured after 40 mins in presence of [gamma33P]ATP by scintillation counting method
Outline: (§1)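 Eurofins radiometric kinase assay run at ATP equal to Km for each kinase. 9-point dose–response in duplicate gives the IC50.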

[2] = biological target: T1, MAP/microtubule affinity-regulating kinase 4 (Homo sapiens, UniProt Q96L34); experiment: Displacement of tracer K5 from NLuc fused MARK4 (unknown origin) expressed in HEK293 cells by NanoBRET assay; assay type: cell-based
T1 sequence (Q96L34 whole entry): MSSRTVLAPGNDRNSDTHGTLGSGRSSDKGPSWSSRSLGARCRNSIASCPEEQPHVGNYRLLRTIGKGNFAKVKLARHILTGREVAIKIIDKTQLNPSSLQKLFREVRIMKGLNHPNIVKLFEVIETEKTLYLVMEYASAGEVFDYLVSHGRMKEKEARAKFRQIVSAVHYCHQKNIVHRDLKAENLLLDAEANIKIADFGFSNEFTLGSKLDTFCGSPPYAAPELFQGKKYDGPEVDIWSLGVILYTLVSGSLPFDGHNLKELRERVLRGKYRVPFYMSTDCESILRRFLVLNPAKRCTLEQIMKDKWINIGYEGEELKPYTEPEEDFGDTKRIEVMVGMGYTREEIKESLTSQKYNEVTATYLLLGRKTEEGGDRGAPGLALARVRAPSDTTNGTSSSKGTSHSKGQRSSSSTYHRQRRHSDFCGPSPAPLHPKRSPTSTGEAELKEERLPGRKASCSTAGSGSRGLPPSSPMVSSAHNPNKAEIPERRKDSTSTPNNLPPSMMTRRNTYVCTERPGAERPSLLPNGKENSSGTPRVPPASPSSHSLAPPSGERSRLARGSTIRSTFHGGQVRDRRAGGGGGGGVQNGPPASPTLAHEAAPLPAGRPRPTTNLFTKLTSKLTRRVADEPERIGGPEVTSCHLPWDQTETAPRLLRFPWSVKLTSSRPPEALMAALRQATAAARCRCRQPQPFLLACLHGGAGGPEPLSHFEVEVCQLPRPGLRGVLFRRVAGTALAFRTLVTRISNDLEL

[3] = biological target: Tyrosine-protein kinase JAK2 (Homo sapiens) (UniProt O60674); experiment: Inhibition of recombinant human JAK2 (808 to end residues) using KTFCGTPEYLAPEVRREPRILSEEEQEMFRDFDYIADWC as substrate at 1 uM incubated for 40 mins in presence of [gamma-33P-ATP] by radiometric scintillation assay relative to control
Outline: (§2)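 Eurofins radiometric kinase assay with ATP at Km for each kinase. Compound was tested at a single 1 μM concentration in duplicate, and the result is reported as percent of control.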

[4] = biological target: T2, Serine/threonine-protein kinase 17A (Homo sapiens, UniProt Q9UEE5); experiment: Displacement of tracer K9 from NLuc fused DRAK1 (unknown origin) expressed in HEK293 cells by NanoBRET assay; assay type: cell-based
T2 sequence (Q9UEE5 whole entry): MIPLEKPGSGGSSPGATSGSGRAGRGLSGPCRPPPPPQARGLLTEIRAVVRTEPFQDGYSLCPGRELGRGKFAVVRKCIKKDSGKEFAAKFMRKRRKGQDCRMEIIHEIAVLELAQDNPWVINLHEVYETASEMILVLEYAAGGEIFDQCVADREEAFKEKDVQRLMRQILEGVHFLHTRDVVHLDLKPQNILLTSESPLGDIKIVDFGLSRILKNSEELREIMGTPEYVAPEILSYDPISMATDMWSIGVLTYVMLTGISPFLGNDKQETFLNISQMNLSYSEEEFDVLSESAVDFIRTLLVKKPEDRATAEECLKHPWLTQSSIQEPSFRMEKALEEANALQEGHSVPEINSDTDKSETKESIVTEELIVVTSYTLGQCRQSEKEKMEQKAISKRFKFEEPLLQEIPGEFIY

[5] = Inhibition of human TTBK1 (1 to 479 residues) using Casein as substrate measured after 40 mins in presence of [gamma33P]ATP by scintillation counting method; outline: as §1
[6] = Effective permeability in PBS at 7.4 incubated for 5 hrs by PAMPA analysis; assay type: ADME; conditions: pH 7.4, 5 h
Outline: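 PAMPA: DMSO stocks were diluted in PBS pH 7.4 and placed in the donor compartment, with PBS pH 7.4 in the acceptor, for 5 h. Both compartments were quantified by CLND against a calibration curve, with background nitrogen correction. Effective permeability was calculated from donor and acceptor concentrations using measured rather than assumed solubility.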

[7] = biological target: T3, MAP/microtubule affinity-regulating kinase 3 (Homo sapiens, UniProt P27448); experiment: Displacement of tracer K9 from NLuc fused MARK3 (unknown origin) expressed in HEK293 cells by NanoBRET assay; assay type: cell-based
Target sequence in this assay (P27448 whole entry, the tested form may be a part): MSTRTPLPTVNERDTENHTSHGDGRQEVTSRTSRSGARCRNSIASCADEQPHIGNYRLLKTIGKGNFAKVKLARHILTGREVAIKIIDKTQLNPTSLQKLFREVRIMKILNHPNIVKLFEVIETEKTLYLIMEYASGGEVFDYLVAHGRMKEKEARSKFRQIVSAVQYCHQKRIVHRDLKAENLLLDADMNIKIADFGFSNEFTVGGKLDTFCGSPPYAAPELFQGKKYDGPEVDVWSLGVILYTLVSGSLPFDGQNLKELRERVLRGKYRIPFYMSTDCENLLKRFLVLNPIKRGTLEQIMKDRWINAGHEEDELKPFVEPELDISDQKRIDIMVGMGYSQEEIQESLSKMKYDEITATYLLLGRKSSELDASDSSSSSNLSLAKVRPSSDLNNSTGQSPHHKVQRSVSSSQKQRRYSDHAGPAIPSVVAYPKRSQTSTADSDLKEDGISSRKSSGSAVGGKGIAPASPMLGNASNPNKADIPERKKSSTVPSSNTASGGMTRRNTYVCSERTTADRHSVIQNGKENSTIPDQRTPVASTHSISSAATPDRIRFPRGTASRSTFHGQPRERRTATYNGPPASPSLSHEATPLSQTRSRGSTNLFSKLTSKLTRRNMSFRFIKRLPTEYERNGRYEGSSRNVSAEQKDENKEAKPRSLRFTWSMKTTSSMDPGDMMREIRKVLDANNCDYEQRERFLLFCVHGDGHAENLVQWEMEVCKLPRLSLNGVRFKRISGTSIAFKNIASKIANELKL

[8] = Kinetic solubility of compound in PBS at pH 7.4 incubated for 24 hrs by chemiluminscent nitrogen detection method; assay type: physicochemical; conditions: buffer, pH 7.4, 24 h
Outline: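 Filtrates were quantified by total chemiluminescent nitrogen determination against a calibration curve, with correction for background nitrogen from DMSO and medium.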

[9] = biological target: Aurora kinase B (Homo sapiens) (UniProt Q96GD4); experiment: Inhibition of full length recombinant human AURKB using AKRRRLSSLRA as substrate at 1 uM incubated for 40 mins in presence of [gamma-33P-ATP] by radiometric scintillation assay relative to control; outline: as §2
[10] = biological target: BMP-2-inducible protein kinase (Homo sapiens, UniProt Q9NSY1); experiment: Inhibition of 1recombinant human BMP2K using myelin basic protein as substrate incubated for 120 mins in presence of [gamma-33P-ATP] by radiometric scintillation assay
[11] = biological target: T4, Serine/threonine-protein kinase TBK1 (Homo sapiens, UniProt Q9UHD2); experiment: Displacement of tracer K5 from NLuc fused TBK1 (unknown origin) expressed in HEK293 cells by NanoBRET assay; assay type: cell-based
T4 sequence (Q9UHD2 whole entry): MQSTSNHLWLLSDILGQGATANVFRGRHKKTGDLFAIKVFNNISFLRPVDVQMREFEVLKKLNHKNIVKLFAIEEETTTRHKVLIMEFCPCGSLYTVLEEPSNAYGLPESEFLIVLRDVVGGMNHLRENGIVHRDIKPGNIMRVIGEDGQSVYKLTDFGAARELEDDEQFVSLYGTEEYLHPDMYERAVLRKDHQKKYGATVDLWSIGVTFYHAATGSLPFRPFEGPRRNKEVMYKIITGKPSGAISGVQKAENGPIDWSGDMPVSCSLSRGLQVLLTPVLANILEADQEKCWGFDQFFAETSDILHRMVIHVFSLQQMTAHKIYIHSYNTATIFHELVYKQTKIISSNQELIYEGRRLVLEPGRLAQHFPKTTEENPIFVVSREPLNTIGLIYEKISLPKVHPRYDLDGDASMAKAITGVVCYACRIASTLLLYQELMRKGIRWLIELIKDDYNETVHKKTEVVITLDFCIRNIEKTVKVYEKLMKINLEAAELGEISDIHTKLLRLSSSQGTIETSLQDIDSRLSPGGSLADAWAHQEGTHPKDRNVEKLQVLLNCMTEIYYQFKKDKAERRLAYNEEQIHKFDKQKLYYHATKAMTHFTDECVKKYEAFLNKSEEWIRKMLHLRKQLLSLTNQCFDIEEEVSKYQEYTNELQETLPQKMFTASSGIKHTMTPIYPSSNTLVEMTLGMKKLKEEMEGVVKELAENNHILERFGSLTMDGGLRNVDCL
Outline: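 HEK293 cells grown in DMEM with 10% FBS at 37 °C, 5% CO2. NanoBRET assay run in dose–response per manufacturer's protocol with tracer K-5 at 0.5 μM. SEM calculated for assays run more than once.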

[12] = biological target: Serine/threonine-protein kinase MARK1 (Homo sapiens) (UniProt Q9P0L2); experiment: Inhibition of recombinant human MARK1 (2 to end residues) using KKKVSRSGLYRSPSMPENLNRPR as substrate incubated for 40 mins in presence of [gamma-33ATP] by scintillation counting based radiometry assay
Outline: (§3)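 Eurofins radiometric enzymatic assay with ATP at Km for each kinase. IC50 was derived from a 9-point dose–response curve run in duplicate.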

[13] = biological target: T5, Serine/threonine-protein kinase 17A (Homo sapiens) (UniProt Q9UEE5); experiment: Inhibition of recombinant human DRAK1 using KKLNRTLSFAEPG as substrate after 40 mins in presence of [gamma-33ATP] by scintillation counting based radiometry assay; outline: as §1
T5 sequence (whole entry): T2 sequence (Q9UEE5 whole entry)

[14] = biological target: AP2-associated protein kinase 1 (Homo sapiens, UniProt Q2M2I8); experiment: Inhibition of human AAK1 using peptide as substrate incubated for 120 mins in presence of [gamma-33ATP] by scintillation counting based radiometry assay; outline: as §1
[15] = biological target: T6, Serine/threonine-protein kinase 17B (Homo sapiens) (UniProt O94768); experiment: Inhibition of recombinant human DRAK2 using KKRPQRRYSNVF as substrate after 120 mins in presence of [gamma-33ATP] by scintillation counting based radiometry assay; outline: as §3
T6 sequence (whole entry): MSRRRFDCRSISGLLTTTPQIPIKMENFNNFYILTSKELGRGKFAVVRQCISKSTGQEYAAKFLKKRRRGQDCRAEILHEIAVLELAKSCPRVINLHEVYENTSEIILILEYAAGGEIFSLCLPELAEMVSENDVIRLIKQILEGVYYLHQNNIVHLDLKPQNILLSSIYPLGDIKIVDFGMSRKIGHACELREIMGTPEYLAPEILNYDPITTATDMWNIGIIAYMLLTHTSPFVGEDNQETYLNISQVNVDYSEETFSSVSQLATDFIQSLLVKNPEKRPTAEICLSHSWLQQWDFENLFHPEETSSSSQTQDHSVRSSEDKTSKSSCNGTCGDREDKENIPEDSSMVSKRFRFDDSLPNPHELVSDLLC

[16] = biological target: NUAK family SNF1-like kinase 1 (Homo sapiens) (UniProt O60285); experiment: Inhibition of recombinant human ARK5 (2 to end residues) using KKKVSRSGLYRSPSMPENLNRPR as substrate incubated for 40 mins in presence of [gamma-33ATP] by scintillation counting based radiometry assay; outline: as §3
[17] = biological target: T3, MAP/microtubule affinity-regulating kinase 3; experiment: Inhibition of recombinant full length human MARK3 using KKKVSRSGLYRSP as substrate incubated for 40 mins in presence of [gamma-33ATP] by scintillation counting based radiometry assay; outline: as §3
Target sequence in this assay (P27448 whole entry, looked up, the tested form may be a part): as the sequence (P27448 whole entry, the tested form may be a part) above

[18] = biological target: Mitogen-activated protein kinase kinase kinase 9 (Homo sapiens) (UniProt P80192); experiment: Inhibition of recombinant human MLK1 (134 to 414 residues) using casein as substrate incubated for 40 mins in presence of [gamma-33ATP by scintillation counting based radiometry assay; outline: as §3
[19] = biological target: T7, MAP/microtubule affinity-regulating kinase 4 (Homo sapiens) (UniProt Q96L34); experiment: Inhibition of recombinant full length human MARK4 using KKKVSRSGLYRSPSMPENLNRPR as substrate incubated for 40 mins in presence of [gamma-33ATP] by scintillation counting based radiometry assay; outline: as §3
T7 sequence (whole entry): T1 sequence (Q96L34 whole entry)

Chain of Serine/threonine-protein kinase MARK1 (Homo sapiens) (Q9P0L2 whole entry, looked up): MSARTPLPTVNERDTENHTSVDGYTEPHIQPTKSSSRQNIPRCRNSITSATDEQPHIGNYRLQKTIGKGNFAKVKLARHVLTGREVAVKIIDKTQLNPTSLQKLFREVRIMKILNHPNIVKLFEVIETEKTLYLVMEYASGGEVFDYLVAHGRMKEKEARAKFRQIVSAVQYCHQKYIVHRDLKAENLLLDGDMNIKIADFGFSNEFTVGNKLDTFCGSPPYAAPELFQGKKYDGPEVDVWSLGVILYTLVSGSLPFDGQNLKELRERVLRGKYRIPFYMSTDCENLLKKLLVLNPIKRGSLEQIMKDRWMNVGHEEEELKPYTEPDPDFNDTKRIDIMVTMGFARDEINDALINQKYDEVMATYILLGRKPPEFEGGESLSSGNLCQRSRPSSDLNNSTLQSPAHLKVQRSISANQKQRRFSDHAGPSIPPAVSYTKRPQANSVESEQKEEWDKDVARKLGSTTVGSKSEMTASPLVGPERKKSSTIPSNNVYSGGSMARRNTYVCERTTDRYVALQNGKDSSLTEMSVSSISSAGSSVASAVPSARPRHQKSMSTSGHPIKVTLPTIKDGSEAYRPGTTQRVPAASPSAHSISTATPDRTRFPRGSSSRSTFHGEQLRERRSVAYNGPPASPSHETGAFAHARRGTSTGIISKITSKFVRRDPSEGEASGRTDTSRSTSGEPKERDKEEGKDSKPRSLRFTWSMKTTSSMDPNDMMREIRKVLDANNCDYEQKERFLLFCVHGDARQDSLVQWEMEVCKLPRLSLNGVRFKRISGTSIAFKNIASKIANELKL
Chain of AP2-associated protein kinase 1 (Q2M2I8 whole entry, looked up): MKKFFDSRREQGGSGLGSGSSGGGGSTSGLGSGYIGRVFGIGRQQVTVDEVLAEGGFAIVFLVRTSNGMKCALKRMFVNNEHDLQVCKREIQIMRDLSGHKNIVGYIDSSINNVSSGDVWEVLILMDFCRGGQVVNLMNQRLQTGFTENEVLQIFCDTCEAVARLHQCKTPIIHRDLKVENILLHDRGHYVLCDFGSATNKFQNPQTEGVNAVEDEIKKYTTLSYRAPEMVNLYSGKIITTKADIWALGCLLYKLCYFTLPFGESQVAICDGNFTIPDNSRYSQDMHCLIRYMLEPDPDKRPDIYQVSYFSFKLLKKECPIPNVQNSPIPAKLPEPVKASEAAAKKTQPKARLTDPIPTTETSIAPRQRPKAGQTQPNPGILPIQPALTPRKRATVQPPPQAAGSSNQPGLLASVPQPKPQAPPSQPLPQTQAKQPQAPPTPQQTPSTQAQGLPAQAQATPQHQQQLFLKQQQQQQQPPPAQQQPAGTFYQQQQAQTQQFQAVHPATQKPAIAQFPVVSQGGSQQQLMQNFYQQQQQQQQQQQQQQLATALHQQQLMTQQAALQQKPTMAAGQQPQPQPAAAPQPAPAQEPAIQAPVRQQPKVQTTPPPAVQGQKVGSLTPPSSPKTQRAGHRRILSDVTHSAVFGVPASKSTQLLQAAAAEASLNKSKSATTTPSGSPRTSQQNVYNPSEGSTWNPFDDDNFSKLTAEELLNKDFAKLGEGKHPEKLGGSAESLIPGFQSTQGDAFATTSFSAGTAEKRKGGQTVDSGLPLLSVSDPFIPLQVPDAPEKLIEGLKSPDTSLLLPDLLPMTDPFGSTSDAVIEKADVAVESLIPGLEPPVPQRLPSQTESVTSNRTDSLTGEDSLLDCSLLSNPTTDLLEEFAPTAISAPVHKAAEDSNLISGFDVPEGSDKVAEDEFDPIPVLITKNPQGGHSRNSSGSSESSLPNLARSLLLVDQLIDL
Chain of Aurora kinase B (Homo sapiens) (Q96GD4 whole entry): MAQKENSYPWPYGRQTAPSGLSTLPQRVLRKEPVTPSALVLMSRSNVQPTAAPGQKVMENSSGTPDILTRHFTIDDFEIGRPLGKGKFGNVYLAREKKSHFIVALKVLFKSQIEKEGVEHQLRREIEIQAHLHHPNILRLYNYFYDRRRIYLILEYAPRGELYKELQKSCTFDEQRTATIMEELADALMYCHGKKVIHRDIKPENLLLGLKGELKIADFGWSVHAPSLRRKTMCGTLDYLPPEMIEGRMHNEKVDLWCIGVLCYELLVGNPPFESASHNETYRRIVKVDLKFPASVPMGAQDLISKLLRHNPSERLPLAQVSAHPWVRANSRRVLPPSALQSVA
Chain of Mitogen-activated protein kinase kinase kinase 9 (Homo sapiens) (P80192 whole entry, looked up, the tested form may be a part): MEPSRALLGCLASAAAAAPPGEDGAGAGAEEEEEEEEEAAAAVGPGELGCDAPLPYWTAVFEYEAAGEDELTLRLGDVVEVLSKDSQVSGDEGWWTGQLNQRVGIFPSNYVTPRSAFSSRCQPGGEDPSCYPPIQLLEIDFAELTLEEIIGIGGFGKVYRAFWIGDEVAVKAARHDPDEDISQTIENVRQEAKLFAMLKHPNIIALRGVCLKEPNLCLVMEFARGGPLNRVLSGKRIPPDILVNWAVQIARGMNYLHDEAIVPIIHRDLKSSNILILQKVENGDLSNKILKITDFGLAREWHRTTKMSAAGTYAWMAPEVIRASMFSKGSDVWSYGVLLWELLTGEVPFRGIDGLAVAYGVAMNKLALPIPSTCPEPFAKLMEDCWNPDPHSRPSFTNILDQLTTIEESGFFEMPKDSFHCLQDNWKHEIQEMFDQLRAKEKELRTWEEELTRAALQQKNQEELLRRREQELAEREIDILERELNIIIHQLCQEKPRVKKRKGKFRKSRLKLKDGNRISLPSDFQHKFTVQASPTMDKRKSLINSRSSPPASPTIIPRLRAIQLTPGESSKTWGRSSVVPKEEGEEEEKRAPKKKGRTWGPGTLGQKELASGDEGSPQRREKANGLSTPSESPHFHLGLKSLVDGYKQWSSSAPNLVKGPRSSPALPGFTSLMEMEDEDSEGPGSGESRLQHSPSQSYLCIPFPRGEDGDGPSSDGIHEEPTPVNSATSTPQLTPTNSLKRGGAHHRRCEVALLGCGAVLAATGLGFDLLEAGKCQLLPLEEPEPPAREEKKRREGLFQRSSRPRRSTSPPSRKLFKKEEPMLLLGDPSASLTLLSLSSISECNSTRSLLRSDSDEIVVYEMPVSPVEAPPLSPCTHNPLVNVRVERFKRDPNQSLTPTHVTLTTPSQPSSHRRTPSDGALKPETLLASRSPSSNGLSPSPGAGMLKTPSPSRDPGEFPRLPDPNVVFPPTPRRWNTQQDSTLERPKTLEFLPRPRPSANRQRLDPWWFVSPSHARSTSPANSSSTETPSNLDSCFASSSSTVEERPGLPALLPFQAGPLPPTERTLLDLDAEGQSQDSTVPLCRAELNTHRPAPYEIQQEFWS
Chain of High affinity nerve growth factor receptor (P04629 whole entry): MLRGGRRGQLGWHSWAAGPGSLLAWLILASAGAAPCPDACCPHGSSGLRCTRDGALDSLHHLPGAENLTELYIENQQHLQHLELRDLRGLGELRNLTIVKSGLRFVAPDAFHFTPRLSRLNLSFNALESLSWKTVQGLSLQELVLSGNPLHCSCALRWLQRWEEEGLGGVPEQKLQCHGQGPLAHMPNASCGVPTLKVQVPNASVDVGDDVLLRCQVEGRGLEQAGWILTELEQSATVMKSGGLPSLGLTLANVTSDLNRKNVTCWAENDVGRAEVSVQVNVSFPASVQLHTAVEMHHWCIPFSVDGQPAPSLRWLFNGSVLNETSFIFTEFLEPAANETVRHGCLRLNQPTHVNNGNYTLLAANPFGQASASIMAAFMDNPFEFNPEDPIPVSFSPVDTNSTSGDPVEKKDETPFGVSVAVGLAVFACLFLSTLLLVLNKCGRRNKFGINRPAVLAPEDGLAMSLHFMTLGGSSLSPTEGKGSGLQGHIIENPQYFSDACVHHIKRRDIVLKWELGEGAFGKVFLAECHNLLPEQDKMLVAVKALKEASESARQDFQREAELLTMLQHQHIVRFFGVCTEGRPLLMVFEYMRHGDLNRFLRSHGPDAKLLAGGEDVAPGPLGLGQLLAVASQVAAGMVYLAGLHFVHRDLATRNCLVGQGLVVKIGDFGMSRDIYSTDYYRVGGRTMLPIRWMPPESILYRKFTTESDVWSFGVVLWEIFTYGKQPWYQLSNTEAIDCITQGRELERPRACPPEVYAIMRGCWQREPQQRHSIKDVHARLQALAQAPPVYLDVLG

Row | SMILES | IC50 [1] | IC50 [2] | % control [3] | IC50 [4] | IC50 [5] | Peff [6] | IC50 [7] | Kinetic solubility [8] | % control [9] | IC50 [10] | IC50 [11] | inhibition [12] | inhibition [13] | inhibition [14] | inhibition [15] | inhibition [16] | Kinetic_solubility [8] | inhibition [17] | inhibition [18] | inhibition [19]
1 | NS(=O)(=O)c1ccc(CNc2nc(Nc3cccc(NC(=O)N4CCCC4)c3)ncc2C2CC2)cc1 | 0.477 µM | > 10 µM | 107% | > 10 µM | 0.128 µM | 2.6 10^-6 cm/s | > 10 µM | 85.6 µM | 61% | 2.92 µM | > 10 µM | – | – | – | – | – | – | – | – | –
2 | Cc1nn(CC(F)(F)F)cc1Nc1ncc(Br)c(NCCCNC(=O)C2CCC2)n1 | – | 3.54 µM | – | 0.126 µM | – | 3.73 10^-6 cm/s | > 10 µM | 40.3 µM | – | – | 0.321 µM | Active | Active | Active | Active | – | – | – | – | –
3 | c1cc(CN2CCOCC2)cc(Nc2ncc(C3CC3)c(NCCc3c[nH]cn3)n2)c1 | – | 0.808 µM | – | 3.62 µM | – | 5.61 10^-7 cm/s | 4.01 µM | – | – | – | > 10 µM | Active | – | – | – | Active | 173.6 µM | Active | Active | Active
